Tb MetRS inh – T. brucei MetRS inhibitors, primary screen, biochemical, luminescence. methionyl-tRNA synthetase (Trypanosoma brucei brucei). purified T. brucei MetRS, ATP depletion, Kinase-Glo luminescence. inhibition, % at 11.9 µM. hit rate 0.4% among 360,000;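 active = inhibition above a per-plate cutoff of the control wells' mean inhibition plus 3 SD, cut at about 5.5% in these data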
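Dosing: 11.9 µM compound single dose, 0.9% DMSO; Assay system: purified T. brucei MetRS enzyme; Measured by: Kinase-Glo luciferase luminescence reporting remaining unconsumed ATP; Schedule: 15 min plus 2 h at 25 °C.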
Efflux pump mplx – inhibitors of Candida efflux pumps in yeast, primary screen, S. cerevisiae, Nile Red, multiplex; S. cerevisiae Candida pump triplex; inhibition, % at 10 µM; hit rate 0.44% among 330,000; AID 485275, 2010;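 active = plate passing quality check with inhibition over a set limit, or well fluorescence over plate mean plus 4 SD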;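 also: Nile Red retained in pooled yeast measured as flow cytometry median fluorescence; higher means more Nile Red kept so more efflux inhibition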
TAG inh – inhibitors of triacylglycerol accumulation, primary screen, cell-based, uHTS, fluorescence, H9c2; hit rate 0.66% among 230,000; H9c2 cells, Nile Red lipid (TAG) fluorescence; cells loaded with 200 µM oleic acid; inhibition, % at 12.5 µM; AID 651582, 2012;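 active = pattern-corrected inhibition of lipid staining of at least 50% with the nuclear-stain viability signal not falling by more than 50%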
SMARCA2 act – SMARCA2 (BRM) function activators, primary screen, cell-based, luminescence, high throughput | MG213 cells, MMTV-luciferase reporter, dexamethasone, overnight | activation, % at 9.1 µM | hit rate 1% among 370,000 | AID 652017, 2013; in the data active = activation above about 7.8%
AHR activator – AHR activators, primary screen, cell-based, luminescence, luciferase reporter, human; activation, % at 5 µM; hit rate 2.5% among 320,000; Aryl hydrocarbon receptor (Homo sapiens), P35869; AID 2796, 2010; AHR-responsive luciferase reporter cells; in the data active = activation above about 47%
Hits are given with their value; n = inactive; x = no result given. A selection: hits, their analogues and other compounds. The true share with any hit is near 4.1%.

SMILES	Tb MetRS inh	Efflux pump mplx	TAG inh	SMARCA2 act	AHR activator
Cc1ccc2nc(N(CCN(C)C)C(=O)c3ccc4c(c3)OCCO4)sc2c1	n	n	n	n	n
Cc1sc(NC(=O)c2c(F)cccc2F)nc1-c1ccccc1	n	n	x	n	65
O=C(O)CSc1nnc(NC(=O)c2ccc3c(c2)OCO3)s1	n	n	n	n	n
COC(=O)c1cc2c(c3c4cc(F)ccc4n(S(=O)(=O)c4ccccc4)c13)C(=O)N(Cc1ccc(N(C)C)cc1)C2	x	x	x	n	x
COC(=O)[C@]12C[C@H](CC(=O)NCC34CC5CC(CC(C5)C3)C4)C(=O)N(CCc3ccc(OC)c(OC)c3)C1=C[C@H](COCc1ccccc1)O[C@@H]2C	x	x	x	n	x
O=C(c1ccccc1Cl)N1CCSCCS1(=O)=O	x	x	x	n	x
Cc1cccc2nc(-c3ccccc3)c(-c3ccc(CN4CCC(n5cc(-c6ccccc6)[nH]c5=O)CC4)cc3)nc12	x	x	x	n	x
Oc1ccc(Br)cc1-c1cc(-c2ccc(Cl)cc2)n[nH]1	n	n	n	n	49
COC(=O)N/N=C/c1cn(Cc2c(Cl)cccc2Cl)c2ccccc12	n	n	x	n	63.9
Cc1ccc(-c2[nH]ncc2/C=N/n2c(C)nc3ccccc3c2=O)cc1	n	n	n	n	61
O=c1oc2ccccc2c(Nc2cc3ccccc3cc2O)c1[N+](=O)[O-]	n	n	n	n	62.7
O=C(CNCC1CCCO1)Nc1ccc([N+](=O)[O-])cc1C(=O)Nc1ccccc1F (centres undefined)	n	n	n	n	n
COC(=O)[C@]12C[C@H](CC(=O)N3CCN(C(=O)c4ccco4)CC3)C(=O)N(Cc3cccc4ccccc34)C1=C[C@H](C(C)(C)C)O[C@@H]2C	x	x	x	n	x
O=C(CN(c1cccc(Cl)c1)S(=O)(=O)c1ccc(Cl)cc1)N1CCc2ccccc2C1	n	n	x	n	60.8
COc1ccccc1NC(=O)CCN1C(=O)C2CC=CCC2C1=O (centres undefined)	n	n	n	n	n
OC[C@H]1CC[C@@H]2O[C@H](CCc3ccc(-c4ccc(F)cc4)cc3)[C@H](n3cc(C4CC4)nn3)C[C@@H]2O1	x	x	x	n	x
N#CC(C#N)=c1ccc2c(c1)N1C3=C(CCCC3)CC3CCCCC31N=2 (centres undefined)	n	n	92	n	n
CC(C)C[C@H]1CN([C@@H](Cc2ccccc2)CN2CCC[C@H]2CN2C(=O)C(=O)NC[C@@H]2Cc2ccccc2)C(=O)C(=O)N1CC1CCCCCC1	x	x	x	n	x
Cc1cc(-c2csc(N)n2)c(C)n1C	n	n	n	n	n
Cc1cc2nc(-c3ccc(=O)[nH]c3)n(Cc3ccccc3)c2cc1C	n	n	x	n	78.8
N#Cc1ccccc1CSc1nc2ccc(NC(=O)c3ccccc3C(=O)O)cc2s1	n	n	n	n	49.5
COc1ccccc1C(=O)Nc1ccc2c(c1)C(=O)NC2=O	n	n	n	n	58
COc1ccccc1/C=C/C(=O)N1CCC(c2ccccc2)C1 (centres undefined)	n	n	x	n	66
COC(=O)c1cc2c(c3c4cc(C#N)ccc4n(S(=O)(=O)c4ccc(C)cc4)c13)C(=O)N(C)C2	x	x	x	n	x
O=C(Nc1ccccc1)OC1CC2CC1[C@H]1CCCCN1[C@H]2Cc1ccccc1 (some centres undefined)	x	x	x	n	x
SMILES	Tb MetRS inh	Efflux pump mplx	TAG inh	SMARCA2 act	AHR activator
CCN(CC(=O)Nc1ccc(OC)cc1)C(=O)c1oc2c(Cl)cccc2c1C	n	n	n	n	53
Cc1cc(C)cc(N=c2c([N+](=O)[O-])nn(-c3cccc(Cl)c3)n2O)c1	n	n	x	n	69
COC(=O)C1CN(Cc2ccc(F)cc2)CCS(=O)(=O)N1Cc1ccc(F)cc1 (centres undefined)	x	x	x	n	x
CCCCNC(=S)N(C)/N=C/c1c(F)c(F)c(F)c(F)c1F	n	n	x	n	n
COC(=O)c1c(-c2ccccc2)noc1-c1ccccc1	n	n	n	n	53
Cc1ccccc1/C=C\c1nc2ccccc2c(=O)[nH]1	n	n	n	n	n
Cc1nc(Cl)sc1C(=O)Nc1ccc(Cl)cc1	n	n	x	n	93
OCCOCCn1c(CCNc2nc(-c3ccc(Cl)cc3)cs2)nc2cc(Cl)c(Cl)cc21	n	n	n	n	58.8
CCNC(=O)C[C@H]1CC[C@H]2[C@@H](COc3ccc(NC(=O)Nc4ccccc4)cc3C(=O)N2C)O1	x	x	x	n	x
CC(=O)c1nc2ccccc2n1CCc1ccccc1	n	n	n	n	55
COc1ccc(-c2c(Cc3ccccc3)nc(NC(=O)c3ccccc3)n2Cc2ccccc2)cc1	x	x	x	n	x
CCOc1ccc(CCNC(=O)COC(=O)c2cccc(S(=O)(=O)N(C)C)c2)cc1OCC	n	x	n	n	x
Cc1nc2sc(C(c3ccco3)N3CCc4ccccc4C3)c(O)n2n1 (centres undefined)	n	n	x	n	51.2
Cc1ccc(N=Nc2c(C)[nH][nH]c2=O)c(C)c1	n	n	n	n	48
COc1ccc(Nc2nc(-c3cccs3)cs2)c(OC)c1	n	n	n	n	109
COc1ccc(OC)c(Nc2nc(-c3cccs3)cs2)c1	n	n	x	n	48
CCOC(=O)C1(Cc2ccccc2)C(=O)Nc2ccccc21 (centres undefined)	n	n	n	n	n
O=C(N/N=C\c1c(O)ccc2ccccc12)c1cncc(Br)c1	n	n	x	n	67
COc1ccccc1NC(=O)c1sc2ncn(CC(=O)N3CCC(C)CC3)c(=O)c2c1C	n	n	x	n	n
CCOC(=O)c1ccc(NC(=O)C2(c3ccc(Cl)cc3)CCCC2)cc1	n	n	n	n	n
O=[N+]([O-])c1ccc(/C=N/Nc2ccc3ccccc3c2)o1	n	n	x	n	76
COc1ccc(Br)cc1C(=O)Nc1ccc(Cc2ccncc2)cc1	n	n	x	n	59
O=C(NCc1ccc2c(c1)OCO2)Nc1cccc(Cl)c1	n	n	x	n	n
CCOC(=O)N1CCN(C(=O)CSCC(=O)Nc2nc(-c3ccc4c(c3)OCO4)cs2)CC1	n	n	x	x	63
CCOCC(=O)Nc1ccc(Br)c(C)c1	n	n	x	n	n
SMILES	Tb MetRS inh	Efflux pump mplx	TAG inh	SMARCA2 act	AHR activator
Cc1ccccc1CC(=O)N1CCC(n2nnc3ncccc32)CC1	x	x	x	n	x
C=CCN1C(=O)[C@@H](CC(=O)N2CCN(C(=O)c3ccco3)CC2)[C@]2(C(=O)OCC)CCCCC/C=C/12	x	x	x	n	x
CN1/C(=C\C(=O)c2cccs2)Sc2ccccc21	n	n	n	n	77
CC(/C=N/n1c(-c2cc(C)[nH]n2)n[nH]c1=S)=C\c1ccccc1	n	n	x	n	78
O=C(Nc1ccc(Cl)cc1)c1cncs1	n	n	x	n	68
CCNC(=S)NNC(=O)c1cnccn1	x	x	x	n	x
C[C@@H]1COc2cccc(NCCCN3CCOCC3)c2S(=O)(=O)N1	x	x	x	n	x
C=CCn1cc(/C=C2\SC(N3CCOCC3)=NC2=O)c2ccccc21	n	n	n	n	71

Screening data: PubChem, several laboratories
